Source: PubChem
MC4R antagonist = antagonists of human melanocortin 4 receptor (MC4R). MC4R-expressing cells, MTII-stimulated cAMP, LANCE TR-FRET. inhibition, % at 6.5 µM. 360,000 compounds, 0.48% hits. AID 540295;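 active means inhibition above its plate's cutoff, the mean of tested wells on that plate plus 3 SD, cut at about 29% in these data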
Target sequence (P32245 whole entry, looked up): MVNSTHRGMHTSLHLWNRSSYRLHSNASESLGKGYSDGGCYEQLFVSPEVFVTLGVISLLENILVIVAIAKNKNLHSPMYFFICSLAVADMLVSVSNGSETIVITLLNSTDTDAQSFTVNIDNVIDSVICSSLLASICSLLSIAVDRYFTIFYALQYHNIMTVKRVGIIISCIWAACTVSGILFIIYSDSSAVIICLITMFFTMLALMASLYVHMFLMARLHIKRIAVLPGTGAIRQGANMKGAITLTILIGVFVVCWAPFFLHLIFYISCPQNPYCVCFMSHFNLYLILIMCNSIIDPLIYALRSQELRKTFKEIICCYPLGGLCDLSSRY
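Assay system: human MC4R-expressing U2OS cells; reagent: Melanotan II stimulation of cells; dosing: 6.5 µM single dose; timing: compound 30 min, challenge 1 h, detection 1 h; signal: TR-FRET cAMP assay; replicates: one well per compound, no replicates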
EBI2 antag = EBI2 (human) antagonism | EBI2 beta-arrestin recruitment, luminescence, 7a,25-OHC stimulated | P32249 | inhibition, % at 5 µM | AID 651636 | 360,000 compounds, 0.81% hits; in the data active means inhibition above about 38%;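 further: enzyme fragment complementation signal reports receptor beta-arrestin coupling in cells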
Target sequence (P32249 whole entry, looked up, the tested form may be a part): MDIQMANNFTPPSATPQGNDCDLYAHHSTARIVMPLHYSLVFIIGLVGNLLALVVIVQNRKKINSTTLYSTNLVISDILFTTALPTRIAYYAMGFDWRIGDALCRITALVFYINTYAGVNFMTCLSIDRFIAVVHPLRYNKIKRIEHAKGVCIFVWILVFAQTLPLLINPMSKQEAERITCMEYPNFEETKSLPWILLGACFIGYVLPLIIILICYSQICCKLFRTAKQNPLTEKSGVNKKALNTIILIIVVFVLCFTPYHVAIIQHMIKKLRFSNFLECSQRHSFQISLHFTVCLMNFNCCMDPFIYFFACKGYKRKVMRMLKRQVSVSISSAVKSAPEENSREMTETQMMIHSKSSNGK
MC4R barr agon = agonists of human melanocortin 4 receptor (MC4R) beta-arrestin; P32245; U2OS MC4R beta-arrestin complementation, luminescence; percent of melanotan II response, DMSO zero; activation, % at 8.9 µM; 360,000 compounds, 0.98% hits; AID 540308;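 active means activation above a per-plate cutoff, the mean activation of sample wells on that plate plus 3 SD, cut at about 8% in these data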
Myeloid diff MLP = compounds promoting myeloid differentiation; 360,000 compounds, 1% hits; AID 624256; ER-HoxA9 myeloid progenitors, lysozyme-GFP differentiation, flow cytometry; calls only at 10 µM;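 active means normalized GFP-positive differentiation at or above the plate's own cutoff, the solvent-only control mean plus 3 SD; inconclusive means no clear call, values can overlap the other calls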;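 further: cells exposed to compound for four days before flow analysis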
Exocytosis inh = blocks lytic granule exocytosis. TALL-104 LAMP-1 surface exposure, flow cytometry; cells stimulated with thapsigargin and PMA. inhibition, % at 10 µM. 360,000 compounds, 0.66% hits;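 active means inhibition above about 55%, limit read from the data; inconclusive means no clear call, values can overlap the other calls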
Exocytosis CP01 = lytic granule exocytosis inhibition | shares compounds with Exocytosis inh | TALL-104 cells, LAMP-1 externalization, flow cytometry; stimulated with PMA plus thapsigargin | inhibition, % at 10 µM | 1,500 compounds, 11% hits | AID 651954; in the data active means inhibition above about 60%
Large screens that a line does not name were inactive (follow-up assays come after a bar, where shown). Compounds with a hit are over-represented: about 3.7% of the library has one in this group of screens.

CCOc1ccc(C2Nc3cccc4cccc(c34)N2)cc1OC	Exocytosis inh 56 | Exocytosis CP01 inactive
CCOC(=O)CC1(C)Oc2ccccc2N1S(=O)(=O)c1ccc(C)cc1 (stereo not given)	none (no result: MC4R antagonist, MC4R barr agon)
COc1ccc(C(=O)OC(C)C(=O)NC(C)CCc2ccccc2)c(OC)c1 (stereo not given)	Exocytosis inh 58 | Exocytosis CP01 inactive
CN(CC1CCN(CCc2cccc(C(F)(F)F)c2)CC1)C(=O)c1ccccc1	Exocytosis inh 56 | Exocytosis CP01 inactive
O=C(Nc1ccccc1N1CCOCC1)c1cccc(Oc2ccccc2)c1	Exocytosis inh 63 | Exocytosis CP01 inactive
COc1cc(OC)cc(N2C(=O)CSCC2=O)c1	none
OC(c1ccccc1)(c1ccc(F)cc1)C(c1ccccc1)N1CCOCC1 (stereo not given)	Exocytosis inh 98 | Exocytosis CP01 inactive
COc1cccc(-c2cc(C(=O)NCC3CCCO3)c3cc(C)cc(C)c3n2)c1 (stereo not given)	none
C[C@H](CO)N1C[C@H](C)[C@@H](CN(C)S(C)(=O)=O)Oc2ccc(N(C)C)cc2C1=O	Exocytosis inh 60 | Exocytosis CP01 inactive
CCC(C)[C@H](NC(=O)NCc1ccccc1)C(=O)O (stereo not given in full)	Exocytosis inh 100 | Exocytosis CP01 inactive
COc1ccc(CC(=O)N2CCN(S(=O)(=O)c3ccc(Cl)s3)CC2)cc1	none
COc1ccc(CN2C(=O)/C(=C/c3ccncc3)SC2=S)cc1	none
c1ccc(NC2=Nc3cccc4cccc2c34)cc1	none
CSCCC(c1nc2ccccc2[nH]1)n1c(=O)c(-c2ccco2)nc2ccccc21 (stereo not given)	none (no result: MC4R antagonist, MC4R barr agon)
CC1(CC(=O)N/N=C/c2cc3c(cc2Br)OCO3)OCCO1	none
O=S(=O)(Nc1nc(SCc2ccc(Cl)cc2)n[nH]1)c1ccccc1	none
OC(CNCCC(c1ccccc1)c1ccccc1)COc1ccccc1 (stereo not given)	MC4R barr agon 25, Exocytosis inh 74 | Exocytosis CP01 inactive
COc1ccc(-n2c(Cc3cccn3C)nnc2SCC(=O)N2CCCC2)cc1	none
Cc1cc2nc(/C=C/c3cccnc3)[nH]c2cc1C	Exocytosis inh 58 (no result: Myeloid diff MLP) | Exocytosis CP01 inactive
CCc1ccccc1NC(=S)N(CCN1CCOCC1)Cc1ccccc1F	none (no result: Myeloid diff MLP)
CN(C)c1ccc(C(C(=O)NCc2ccccc2)N(Cc2ccco2)C(=O)c2snc(C(N)=O)c2N)cc1 (stereo not given)	Exocytosis inh 99 | Exocytosis CP01 inactive
O=C(CCCc1ccccc1)Nc1cccc([N+](=O)[O-])c1	Exocytosis inh 57 | Exocytosis CP01 inactive
CCOc1cccc2sc(N(CCN(C)C)C(=O)c3cc4ccccc4cc3OC)nc12	Myeloid diff MLP inconclusive, Exocytosis inh 59 | Exocytosis CP01 inactive
O=C(c1cc2ccccc2oc1=O)N1CCN(c2ncccn2)CC1	none
CNC(=S)N/N=C/c1cc(Br)c(OCc2ccncc2)c(OC)c1	none
COc1ccc(CCNCc2ccc(OCc3ccccc3)cc2)cc1	Exocytosis inh 85 | Exocytosis CP01 inactive
Cc1cc(C)cc(C(O)c2ncc(-c3ccccc3C)[nH]2)c1 (stereo not given)	none
O=C(CSc1nc2ccccc2s1)N1c2ccccc2Sc2ccccc21	Exocytosis inh 62 | Exocytosis CP01 inactive
CCOc1cc(C(=O)Nc2cc(C(=O)OC)ccc2C)ccc1OCC(=O)N1CCOCC1	none
CCOC(=O)N1CCN(S(=O)(=O)c2ccc(C(=O)Nc3nc4ccccc4s3)cc2)CC1	Exocytosis inh 100 | Exocytosis CP01 inactive
COc1ccc(-c2cc(C3CCN(CC(O)C(F)(F)F)CC3)[nH]n2)cc1 (stereo not given)	none
O=C1CS(=O)(=O)c2ccccc2N1	none
O=[N+]([O-])c1ccc(Sc2cccc3cccnc23)c([N+](=O)[O-])c1	none (no result: Myeloid diff MLP)
CC(C)(C)c1cc(CP(=O)(c2ccccc2)c2ccccc2)cc(C(C)(C)C)c1O	Exocytosis inh 57 | Exocytosis CP01 inactive
CCc1ccc(N(C(C)=O)C2C=CS(=O)(=O)C2)cc1 (stereo not given)	Exocytosis inh 75 | Exocytosis CP01 inactive
OC(CNCCc1ccccc1)COc1ccc(OCC(O)CNCCc2ccccc2)cc1 (stereo not given)	none
O=C(O)/C=C/c1cn(-c2ccccc2)nc1-c1ccc2c(c1)OCCO2	none
COc1ccc(CC(=O)NCC2CCCN(Cc3ccc(F)c(OC)c3)C2)cc1 (stereo not given)	Exocytosis inh 59 | Exocytosis CP01 inactive
C[C@H](CO)N1C[C@H](C)[C@@H](CN(C)S(=O)(=O)c2ccc(F)cc2)Oc2c(NC(=O)c3ccncc3)cccc2C1=O	Exocytosis inh 92 | Exocytosis CP01 inactive
COCOCCn1cc(CN2CCS(=O)(=O)N(Cc3ccc(-c4ccc(Cl)c(Cl)c4)cc3)C(C(C)C)C2=O)nn1 (stereo not given)	Exocytosis inh 57 | Exocytosis CP01 inactive
COc1ccc2oc(=O)cc(CN(C)Cc3ccccc3)c2c1	Exocytosis inh 72 | Exocytosis CP01 inactive
CCCCCCNC(=O)c1cccc(-c2ccc(C)c3ccccc23)n1	Exocytosis inh 58 | Exocytosis CP01 inactive
COCCN(Cc1ccc(F)cc1)C(=O)c1cc2ccccc2oc1=O	none
COc1ccc(C2CC(c3ccc(Br)cc3)=NN2C(=S)Nc2ccccc2)cc1 (stereo not given)	none
Oc1ccc2sc(-c3ccccc3O)c(-c3ccc(OCCN4CCCCC4)cc3)c2c1	none (no result: MC4R antagonist, MC4R barr agon)
CCN(c1ccccc1)S(=O)(=O)c1ccc(C(=O)N(CCCN(C)C)c2nc3cc4c(cc3s2)OCO4)cc1	Exocytosis inh 70 | Exocytosis CP01 inactive
O=C(NCc1ccco1)C(c1ccccc1)N(C(=O)Cc1cccs1)c1ccccc1 (stereo not given)	none
COCc1cc(C)nc2sc(C(=O)N3CCN(c4ccccc4)CC3)c(N)c12	none
CN(C)CCn1c(=N)n(CC(O)c2ccc(Cl)c(Cl)c2)c2ccccc21 (stereo not given)	Exocytosis inh 85 | Exocytosis CP01 inactive
OC(CNCc1ccco1)Cn1c2ccc(Br)cc2c2cc(Br)ccc21 (stereo not given)	Exocytosis inh 78 | Exocytosis CP01 inactive
Cc1cc2oc(=O)cc(CN(C)Cc3ccccc3Cl)c2cc1C	Exocytosis inh 96 | Exocytosis CP01 inactive
Cc1ccc(Br)cc1S(=O)(=O)N1CCN(c2ccccc2)CC1	Exocytosis inh 66 | Exocytosis CP01 inactive
COc1cccc(CNC(=O)[C@@H]2CCCN2C(=O)[C@H]2CCCCN2C(=O)c2cccs2)c1	none (no result: MC4R antagonist, MC4R barr agon)
N#Cc1nc(COc2ccccc2Cl)oc1NCc1ccc(F)cc1	Exocytosis inh 59 | Exocytosis CP01 inactive
